pIC50: −log10 of the molar value. A value given as a limit tells only on which side of the number the result lay.

Chain of Transporter (Q63380 whole entry): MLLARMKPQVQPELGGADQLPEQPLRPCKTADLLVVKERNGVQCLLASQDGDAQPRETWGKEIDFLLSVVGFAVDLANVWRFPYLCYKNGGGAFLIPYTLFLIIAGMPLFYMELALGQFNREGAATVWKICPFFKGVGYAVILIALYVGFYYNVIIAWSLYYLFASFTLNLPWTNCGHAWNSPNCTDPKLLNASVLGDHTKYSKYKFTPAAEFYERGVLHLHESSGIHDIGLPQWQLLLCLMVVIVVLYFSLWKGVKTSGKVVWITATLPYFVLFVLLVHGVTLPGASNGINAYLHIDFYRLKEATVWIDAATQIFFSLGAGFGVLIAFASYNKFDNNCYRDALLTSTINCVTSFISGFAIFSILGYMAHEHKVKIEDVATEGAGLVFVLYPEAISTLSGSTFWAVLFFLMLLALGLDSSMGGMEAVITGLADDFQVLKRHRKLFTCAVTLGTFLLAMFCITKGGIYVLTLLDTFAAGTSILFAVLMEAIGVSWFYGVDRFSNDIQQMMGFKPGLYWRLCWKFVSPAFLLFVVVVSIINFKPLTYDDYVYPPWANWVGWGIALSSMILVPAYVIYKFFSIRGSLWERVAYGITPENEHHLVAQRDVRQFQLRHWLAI

One experiment concerns Mus musculus. As to the kind of experiment: Antidepressant activity in ip dosed CD1 mouse assessed as inhibition of tetrabenazine methanesulfonate-induced reserpine like behavior administered 30 mins before tetrabenazine methanesulfonate challenge measured after 30 mins. It is filed as functional. Put shortly: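 Male CD-1 mice, groups of five, given test compound ip; tetrabenazine methanesulfonate 40 mg/kg ip 30 min later; after a further 30 min mice placed in individual containers and ptosis scored on a three-point scale (eyes closed = 2).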
Turning to `Br.CN1CCC(c2ccccc2Cc2ccc(F)cc2)CC1`, the ED50 was 4.9 mg/kg.
Consider `Br.COc1ccc(Cc2ccccc2C2CCN(C)CC2)cc1`, for which the ED50 is > 20 mg/kg.
`CN1CCC(c2ccccc2Cc2ccc(O)cc2)CC1`: the ED50 is > 20 mg/kg.
The same measure, in the same setting: the figure for `Br.c1ccc(CCN2CCC(c3ccccc3Cc3ccccc3)CC2)cc1` is 10.8 mg/kg; for `Br.Fc1ccc(Cc2ccccc2C2CCNCC2)cc1` it is 1.5 mg/kg.
Regarding `COc1ccc(Cc2ccccc2C2CCNCC2)cc1.Cl`, the 50% effective dose (ED50) is 7.1 mg/kg.
The same measure, in the same setting: the figure for `Oc1ccc(Cc2ccccc2C2CCNCC2)cc1` is 1.2 mg/kg; for `ON1CCC(c2ccccc2Cc2ccccc2)CC1` it is 7.3 mg/kg; for `O=C(Oc1ccccc1)N1CCC(c2ccccc2Cc2ccccc2)CC1` it is > 20 mg/kg.
With `CN1CCC(O)(c2ccccc2Cc2ccccc2)CC1`, the median effective dose (ED50) came out at 18 mg/kg.
On the same count and under the same terms, the figure for `CN1CCC(O)(c2cccc(Cc3ccccc3)c2)CC1` is > 20 mg/kg; for `CN1CCC(O)(c2ccc(Cc3ccccc3)cc2)CC1` it is > 20 mg/kg.
The same measure, in the same setting: the same measure for `COc1ccc(Cc2ccccc2C2(O)CCN(C)CC2)cc1`: > 20 mg/kg; for `Cl.OC1(c2ccccc2Cc2ccccc2)CCN(Cc2ccccc2)CC1`: > 20 mg/kg; for `OC1(c2ccccc2Cc2ccccc2)CCN(CCc2ccccc2)CC1`: > 20 mg/kg.
Same read-out and setting: the same measure for `CC(=O)OC1(c2ccccc2Cc2ccccc2)CCN(C)CC1.Cl`: > 20 mg/kg; for `CC(=O)OC1(c2cccc(Cc3ccccc3)c2)CCN(C)CC1.Cl`: > 20 mg/kg.
With `CC(=O)OC1(c2ccccc2Cc2ccccc2)CCN(Cc2ccccc2)CC1.Cl`, the ED50 is > 20 mg/kg.
Same read-out and setting: the same measure for `COC1(c2ccccc2Cc2ccccc2)CCN(C)CC1.Cl`: > 20 mg/kg.
Same read-out and setting: the same measure for `COC1(c2ccccc2Cc2ccccc2)CCNCC1`: 7.8 mg/kg.
Still for that read-out and setting: the figure for `Br.CN1CC=C(c2cccc(Cc3ccccc3)c2)CC1` is > 20 mg/kg.
With `Br.CN1CC=C(c2ccc(Cc3ccccc3)cc2)CC1`, the ED50 was > 20 mg/kg.
Same read-out and setting: the same measure for `Br.COc1ccc(Cc2ccccc2C2=CCN(C)CC2)cc1`: > 20 mg/kg; for `C1=C(c2ccccc2Cc2ccccc2)CCN(Cc2ccccc2)C1.Cl`: > 20 mg/kg; for `C1=C(c2ccccc2Cc2ccccc2)CCN(CCc2ccccc2)C1`: > 20 mg/kg.
The same measure, in the same setting: the figure for `Cl.c1ccc(COC2(c3ccccc3)CCNCC2)cc1` is 10.1 mg/kg; for `Cl.c1ccc(COC2(c3ccccc3)CCN(CC3CC3)CC2)cc1` it is 6.3 mg/kg; for `CCOC(=O)N1CCC(OCc2ccccc2)(c2ccccc2)CC1` it is > 20 mg/kg.
As to `CN1CCC(OCc2ccccc2)(c2ccccc2)CC1.Cl`, the 50% effective dose (ED50) amounted to 6.2 mg/kg.
The same measure, in the same setting: the figure for `c1ccc(CCN2CCC(OCc3ccccc3)(c3ccccc3)CC2)cc1` is > 20 mg/kg; for `CN(C)CCC=C1c2ccccc2CCc2ccccc21` [AMITRIPTYLINE] it is 1.9 mg/kg; for `CNCCCN1c2ccccc2CCc2ccccc21` [DESIPRAMINE] it is 0.8 mg/kg.
On to `CN(C)CCCN1c2ccccc2CCc2ccccc21` [IMIPRAMINE], for which the ED50 came to 1.3 mg/kg.

Another experiment has as its target Transporter (Rattus norvegicus, UniProt Q63380). As to the kind of experiment: Inhibition of NET-mediated norepinephrine uptake in rat brain synaptosomes. It is filed as subcellular.
Regarding `c1ccc(C2OC3(CCNCC3)c3ccccc32)cc1` (centres undefined), the negative-log IC50 (pIC50) was 8.00.

One may read the ED50 as the midpoint of the dose-response relation. A word on the pIC50: it is −log10 of the IC50, conventionally taken in molar units. The low end stands for a large IC50, the high end for a small IC50.

(Values after ChEMBL document CHEMBL3244303, “Synthesis of spiro[isobenzofuran-1(3H),4'-piperidines] as potential central nervous system agents. 5. Conformationally mobile analogues derived by furan ring opening” (J Med Chem, 1979).)
